Test results from PubChem BioAssay AID651627 (The Scripps Research Institute Molecular Screening Center, 2012).

target: Protein-arginine deiminase type-4 (Homo sapiens) (UniProt Q9UM07); assay: PAD4 inhibition reversibility after dialysis, late-stage follow-up, mechanism study for PAD4 inhibitor project, biochemical, BAEE substrate, colorimetric citrulline readout (AID 651627); conditions: recombinant PAD4, dialysis, at 100 µM, hits give low values
How it was run: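 System: recombinant PAD4 enzyme / Compound: one dose, 100 µM / Incubation: compound pre-incubation, 20 h dialysis, then 15 min substrate reaction at 37 °C / Detection: colorimetric citrulline detection, absorbance at 540 nm / Control set: DMSO-treated enzyme without compound as reference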

Sequence of Protein-arginine deiminase type-4 (Homo sapiens) (Q9UM07 whole entry, looked up): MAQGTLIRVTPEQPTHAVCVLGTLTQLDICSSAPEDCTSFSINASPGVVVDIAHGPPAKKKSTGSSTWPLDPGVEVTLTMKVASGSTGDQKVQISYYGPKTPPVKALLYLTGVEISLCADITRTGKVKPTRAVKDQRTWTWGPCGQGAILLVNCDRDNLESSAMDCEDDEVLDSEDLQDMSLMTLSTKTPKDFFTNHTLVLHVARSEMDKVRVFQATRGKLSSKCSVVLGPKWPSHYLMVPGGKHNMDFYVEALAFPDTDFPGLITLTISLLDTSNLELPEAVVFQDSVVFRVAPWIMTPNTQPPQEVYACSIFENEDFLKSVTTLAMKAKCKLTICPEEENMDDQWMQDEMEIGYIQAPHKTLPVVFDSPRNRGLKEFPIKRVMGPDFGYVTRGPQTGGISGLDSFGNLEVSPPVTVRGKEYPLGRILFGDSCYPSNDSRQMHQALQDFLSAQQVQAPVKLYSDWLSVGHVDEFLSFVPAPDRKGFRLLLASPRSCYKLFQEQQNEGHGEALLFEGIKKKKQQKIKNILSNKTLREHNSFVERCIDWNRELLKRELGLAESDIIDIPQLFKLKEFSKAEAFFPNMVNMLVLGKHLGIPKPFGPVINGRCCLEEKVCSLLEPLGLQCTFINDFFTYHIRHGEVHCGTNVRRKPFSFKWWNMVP

Residual activity after dialysis, active:
NC1=CC(=O)c2ccc(-c3cccc(C(=O)O)n3)nc2C1=O 0%, COC1=C(Br)C(=O)c2ncccc2C1=O 0%, NC1=CC(=O)c2ccc(-c3ccccn3)nc2C1=O 12%, NC1=CC(=O)c2cccnc2C1=O 2%, COC(=O)c1cccc(-c2ccc3c(n2)C(=O)C(N)=CC3=O)n1 13%
